From paper PMC8930943 (Clinical Drug Investigation, 2022)
Where “and” joins values, the source holds several entries; their conditions need not be identical. Identical values can stand only once. Entries after “also recorded” stand apart in the source; their conditions may differ. Like-named read-outs stand apart in the source and are kept apart here.

Experiments:
[1] = single oral 45 mg dose of [14C] radiolabeled dacomitinib; cited from earlier work
Study 2 = format: in vivo, human
[2] = cited from earlier work
human plasma proteins = settings: independent of drug concentrations from 250 to 1000 ng/mL; cited from earlier work
Study 1 = format: in vivo, human
[3] = Assessment of safety and tolerability in Study 1 and Study 2; format: in vivo, human
In short: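 Single 30 mg oral dose given after a >8-h fast with 180 mL (Study 1) or 240 mL (Study 2) water. Safety was assessed from AEs, laboratory abnormalities, physical examination, vital signs and 12-lead ECGs taken after 10-min supine rest. ECG times: Study 1 at screening, predose, 6, 48 and 264 h; Study 2 at screening, predose, 6 h, 144 h and follow-up. Participants stayed in-house to 144 h, with follow-up on Days 8–10 and 12.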

[4] = cited from earlier work; remark: listed apart in the source
[5] = Study 2, severe hepatic impairment
[6] = severe hepatic impairment, single oral dacomitinib 30 mg
[7] = mild hepatic impairment, single oral dacomitinib 30 mg
[8] = Study 1 and Study 2, single oral dose of 30 mg

Structure (SMILES): COc1cc2ncnc(Nc3ccc(F)c(Cl)c3)c2cc1NC(=O)/C=C/CN1CCCCC1 [Dacomitinib]
- radioactivity recovered in feces [1]: 79%
- radioactivity recovered in feces as dacomitinib [1]: 20%
- radioactivity recovered in urine [1]: 3%
- radioactivity recovered in urine as dacomitinib [1]: < 1%
- AUCinf,u increase compared with normal hepatic function (Study 2; [5]): 32%
- Cmax,u increase compared with normal hepatic function (Study 2; [5]): approximately 69%
- adjusted GMR for Cmax,u (90% CI) (Study 2; Study 2, severe hepatic impairment vs normal hepatic function, printed as ratio): 1.69 [90% CI 1.08–2.63]
- AUCinf increase compared with normal hepatic function (Study 2; [6]): 4% and 4.4%
- correlation of concentrations with changes in corrected QT interval [2]: not found to correlate
- in vitro binding to human plasma proteins (human plasma proteins): approximately 98%
- adjusted GMR for Cmax,u (90% CI) (Study 1; Study 1, mild hepatic impairment vs normal hepatic function, printed as ratio): 1.00 (90% CI 0.69–1.44)
- AUCinf and Cmax compared with normal hepatic function (Study 1; Study 1, mild hepatic impairment, single oral dacomitinib 30 mg): unchanged; also recorded: similar
- AUCinf decrease compared with normal hepatic function (Study 1; [7]): 6%
- Cmax increase compared with normal hepatic function (Study 1; [7]): 3%
- Cmax decrease compared with normal hepatic function (Study 1; moderate hepatic impairment, single oral dacomitinib 30 mg): 20%
- AEs reported ([3]; Study 1, normal hepatic function or mild hepatic impairment groups): no AEs were reported
- serious AEs, discontinuations, treatment-related deaths [3, 8]: no serious AEs, discontinuations due to study treatment, or treatment-related deaths
- vital signs, laboratory values, ECG measurements [3, 8]: No clinically significant changes
- AEs reported ([3]; Study 2, normal hepatic function or severe hepatic impairment groups): no AEs were reported
- tolerability ([3]; single oral dose of 30 mg, healthy participants and participants with mild, moderate, or severe hepatic impairment): well tolerated

Structure (SMILES): O=C(/C=C/CN1CCCCC1)Nc1cc2c(Nc3ccc(F)c(Cl)c3)ncnc2cc1O [PF-05199265, O-desmethyl dacomitinib]
- AUCinf decrease compared with normal liver function (Study 2; [6]): 19%
- Cmax decrease compared with normal liver function (Study 2; [6]): 66%

Structure (SMILES): C=CC(=O)Nc1cc(Nc2nccc(-c3cn(C)c4ccccc34)n2)c(OC)cc1N(C)CCN(C)C [osimertinib]
- decrease in AUC versus normal hepatic function ([4]; cancer patients with mild hepatic impairment (n = 7)): 63%
- decrease in AUC versus normal hepatic function ([4]; cancer patients with moderate hepatic impairment (n = 5)): 68%
